Source: PubChem BioAssay
SR-BI DiI inh – blocks mouse SR-BI lipid uptake from DiI-HDL. Q61009. ldlA[mSR-BI] CHO cells, DiI-HDL uptake fluorescence, 3 h. inhibition, % at 12.5 µM. 320,000 tested, 0.96% active. AID 488896;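 active = mean replicate inhibition of at least 70% and a set share of replicates each scoring 70 or more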;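 note: 0% = median of neutral control wells and 100% = median of positive control wells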
SR-BI DiI-HDL act – SR-BI HDL lipid transfer activation | CHO ldlA[mSR-BI] cells, DiI-HDL uptake fluorescence, 3 h; 100 = double the neutral-control signal | activation, % at 12.5 µM | 320,000 tested, 0.096% active;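 active = mean replicate activation of at least 60% and every replicate at or above 60%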;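 note: 0% = median plate neutral-control signal and 100% = twice that signal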
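system = CHO ldlA[mSR-BI] cells, LDL receptor-null, SR-BI overexpressing | medium = Ham's F12 with 0.5% BSA, HEPES 25 mM, pH 7.4 | probe or stimulus = DiI-HDL 10 µg/mL | compound dosing = single-point compound dose | incubation = compound exposure 3 h, 37 °C | technique = DiI fluorescence, bottom read | read-out = cell-associated DiI fluorescence as measure of HDL uptake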
Lipid droplet – modulators of hepatic lipid droplet formation | AML12 mouse hepatocytes, oleate lipid droplets, BODIPY imaging | inhibition, % at 6.5 µM | 240,000 tested, 0.4% active;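 active = lipid droplet intensity inhibited by at least 50%, with more than 500 cells counted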
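Material – AML12 mouse liver cells · Also added – oleate loading, 100 µM · Compound dosing – 6.5 µM single-point dosing · Times – overnight treatment with compound plus oleate · Measured by – fluorescence imaging, 20x objective, two fields per well · Read-out – percent inhibition of filter-corrected integrated lipid droplet intensity per well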
CR mimetic SO – lowers age-related superoxide in aged yeast cells; S. cerevisiae aged cells, superoxide DHE fluorescence; hits give low values; superoxide response (% of plate mean), % at 10 µM; 330,000 tested, 0.18% active;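 active = superoxide response under a set limit, about three screen SD below normal, cut at about 65% in these data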;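 note: yeast aged for seven days with compound at 30 °C before DHE staining; 100% = average MFI of all compound-treated wells on the plate with controls excluded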
AHR act – activates the human aryl hydrocarbon receptor; 320,000 tested, 2.5% active; AHR-responsive luciferase reporter cells, luminescence; P35869; AID 2796; activation, % at 5 µM; in the data active = activation above about 47%;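 note: 0% = vehicle wells and 100% = reference agonist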
Target sequence (P35869 whole entry, looked up): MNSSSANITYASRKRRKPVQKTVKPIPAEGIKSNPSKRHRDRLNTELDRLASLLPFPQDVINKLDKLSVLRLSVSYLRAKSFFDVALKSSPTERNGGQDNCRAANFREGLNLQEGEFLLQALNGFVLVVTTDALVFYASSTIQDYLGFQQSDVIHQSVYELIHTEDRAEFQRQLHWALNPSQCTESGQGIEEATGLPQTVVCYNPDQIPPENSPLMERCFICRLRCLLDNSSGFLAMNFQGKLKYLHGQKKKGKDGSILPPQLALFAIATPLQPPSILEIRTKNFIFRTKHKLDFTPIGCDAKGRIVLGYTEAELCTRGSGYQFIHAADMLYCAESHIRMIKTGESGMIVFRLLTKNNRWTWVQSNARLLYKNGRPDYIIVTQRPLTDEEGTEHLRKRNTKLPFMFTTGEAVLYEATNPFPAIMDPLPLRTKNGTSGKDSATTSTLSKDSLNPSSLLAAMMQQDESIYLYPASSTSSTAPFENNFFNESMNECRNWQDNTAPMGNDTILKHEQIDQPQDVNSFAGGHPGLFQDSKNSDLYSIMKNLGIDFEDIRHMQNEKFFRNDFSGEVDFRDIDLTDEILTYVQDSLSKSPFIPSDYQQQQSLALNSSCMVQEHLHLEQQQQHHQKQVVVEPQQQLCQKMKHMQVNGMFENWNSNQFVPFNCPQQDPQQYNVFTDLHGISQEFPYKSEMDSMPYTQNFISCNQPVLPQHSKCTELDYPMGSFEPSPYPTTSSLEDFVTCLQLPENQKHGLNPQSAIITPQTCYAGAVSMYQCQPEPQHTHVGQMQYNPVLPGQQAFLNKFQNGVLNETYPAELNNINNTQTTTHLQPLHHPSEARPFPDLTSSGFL
SMARCA2 activ – increases SMARCA2 function in MMTV reporter cells. MG213 cells, MMTV-luciferase reporter, dexamethasone, overnight. activation, % at 9.1 µM. 370,000 tested, 1% active. AID 652017; in the data active = activation above about 7.8%;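 note: 0% = vehicle wells and 100% = reference activator wells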
SMARCA2 conf – SMARCA2 activation, confirmation screen; AID 652260; 3,500 tested, 30% active; shares compounds with SMARCA2 activ; MG213 cells, MMTV-luciferase with dexamethasone, luminescence, overnight; MG213 cells expressing E1A, Rb sequestered; DMSO wells 0%, reference activator 100%; activation, % at 9.1 µM;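 active = activation above its plate's cutoff, the mean activation of tested wells plus 3 SD, cut at about 7.9% in these data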
VP16 Luc act – GAL4-VP16 reporter activation counter-screen; shares compounds with SMARCA2 activ; HEK293 GAL4-VP16 pG5luc reporter, luciferase luminescence; scaled: DMSO wells 0%, SAHA wells 100%; activation, % at 9.1 µM; 3,500 tested, 41% active;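 active = activation above the solvent-only control well mean plus 3 SD, averaged across control plates, cut at about 5.2% in these data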
Numbers without * were called inactive; · = no result given. Hits are enriched below; roughly 4.3% of the tested compounds scored in any of these assays.

SMILES | SR-BI DiI inh | SR-BI DiI-HDL act | Lipid droplet | CR mimetic SO | AHR act | SMARCA2 activ | SMARCA2 conf | VP16 Luc act
Cc1sc(=NC(=O)c2ccco2)n(C)c1-c1ccc(F)cc1 | 7 | -7 | · | 99 | -2 | 8.8* | 14* | 12*
C[C@@H]1OC(C2CCCCC2)N(C)[C@H]2C[C@H]3c4cc(-c5ccc6c(c5)OCO6)ccc4CCN3C[C@@H]12 (stereo partly specified) | · | · | · | · | · | -3 | · | ·
COc1cccc(C(=O)Nc2nnc(SCC(=O)NC3CC3)s2)c1 | -6 | 6 | -2 | 102 | 22 | 0 | · | ·
CC(C)[C@H](NC(=O)C1CC1)C(=O)N1CCC[C@H]1C(=O)NCc1ccccc1 | · | · | · | · | · | -2 | · | ·
CCCN(CC1CC1)C(=O)CN1C(=O)C2CCCCN2C(=O)c2ccccc21 (stereo unspecified) | · | · | · | · | · | 3 | · | ·
COc1ccccc1NC(=O)c1ccc(NC(=O)c2ccco2)cc1 | · | · | 13 | 131 | 6 | -1 | · | ·
COc1ccc(-n2c(COc3ccccc3)nnc2SCc2nc3ccccc3[nH]2)cc1 | · | · | · | · | · | -3 | · | ·
COc1cccc(C(=O)Nc2cccc(-c3ccc(N4CCOCC4)nn3)c2)c1OC | 28 | -28 | · | 112 | 6 | 12* | 11* | 15*
O=C(c1ccco1)N1CCN(c2ccc(F)cc2)CC1 | 14 | -14 | 3 | 90 | -3 | 18* | 2 | 5.8*
N#C/C(=C\c1ccc(O)c(O)c1)C(=O)Nc1ccccc1 | 12 | -12 | · | 100 | -5 | 9.8* | 0 | 4
COC(=O)c1sc(NC(=O)COc2cccc3ccccc23)nc1C | -19 | 19 | · | 113 | 4 | 10* | 4 | 2
Oc1ccc(-c2csc(-c3cccnc3)n2)c(O)c1 | 24 | -24 | 1 | 78 | 4 | 8.2* | 13* | 12*
c1ccc(N=Nc2ccc(C3=NCCO3)cc2)cc1 | · | · | · | · | · | 10* | 9.2* | 9.8*
NC(=O)c1ccc(-c2ncc(-c3ccccc3)o2)cc1 | -44 | 44 | · | 123 | -11 | 18* | 17* | 11*
CCOc1ccc(/C=N/NC(=O)CC(=O)NCc2ccccc2)cc1 | 22 | -22 | 1 | 99 | 2 | -2 | · | ·
O=C(Oc1ccccc1Cl)c1ccc(-n2cncn2)nc1 | -2 | 2 | · | 111 | 5 | 8.2* | -4 | 0
CC1(C(=O)Nc2cnc3ccccc3c2)CCN1Cc1ccc2ccccc2c1 (stereo unspecified) | · | · | · | · | · | 12* | -2 | 1
COc1cc2nc(C3CCC3)nc(N3CCN(c4ccccc4OC)CC3)c2cc1OC | 20 | -20 | 0 | 110 | 12 | 9.4* | -2 | 0
N#CCn1cnc2sc(-c3ccccc3)cc2c1=O | 24 | -24 | 1 | 97 | 15 | 9.1* | 11* | 1
CC(C)(C)N1NC(=O)Nc2ccccc2C1=O | -18 | 18 | -1 | 111 | -1 | 9.6* | -3 | 0
COc1ccc(-c2cnc3c(NC=O)cc(-c4cccc(NS(C)(=O)=O)c4)cn23)cc1OC | · | · | · | · | · | 36* | 36* | 7.8*
COC(=O)[C@]12C[C@H](CC(=O)N3CCSCC3)C(=O)N(CCC3=CCCCC3)C1=C[C@H](C(C)(C)C)O[C@@H]2C | · | · | · | · | · | -3 | · | ·
COc1cc(OC)cc(C(=O)Nc2nc(CC(=O)NC(C)c3ccccc3)cs2)c1 (stereo unspecified) | 44 | -44 | · | 88 | 12 | 0 | · | ·
OCCOCCNc1ncnc2c1cnn2-c1ccc(Cl)cc1 | 19 | -19 | -3 | 146 | 14 | 6 | · | ·
CCOc1ccc(/C=N/NC(=S)NC2CC3CC2C2C=CCC32)cc1 (stereo unspecified) | -4 | 4 | 24 | 95 | 0 | -3 | · | ·
SMILES | SR-BI DiI inh | SR-BI DiI-HDL act | Lipid droplet | CR mimetic SO | AHR act | SMARCA2 activ | SMARCA2 conf | VP16 Luc act
CN1OC[C@@H]2CN(CC3CCCCC3)[C@H](c3ccc(-c4ccc(C#N)cc4)cc3)C[C@@H]21 | · | · | · | · | · | -4 | · | ·
O=C(Nc1ccc(F)cc1)OCc1cn(Cc2ccc(F)cc2F)nn1 | · | · | · | · | · | -2 | · | ·
O=C(NCc1ccccc1)c1ccc2c(c1)OCCO2 | -33 | 33 | · | 95 | 2 | -3 | · | ·
CC(=O)Nc1c(C(=O)O)oc2ccc(Cl)cc12 | -5 | 5 | · | 96 | 18 | -3 | · | ·
O=C(Nc1ccccc1)Nc1ccc2ncoc2c1 | 0 | 0 | -5 | 89 | 8 | 13* | 2 | 7.3*
O=C(NCCc1ccccc1)OCc1cn(-c2cccc(Cl)c2)nn1 | · | · | · | · | · | -1 | · | ·
C[C@H]1C2CC(OC(=O)Nc3ccc(F)cc3)C(C2)[C@H]2CCCCN21 (stereo partly specified) | · | · | · | · | · | -4 | · | ·
Cc1ccc(-c2cc(-c3nnc(SCC(=O)Nc4nccs4)n3N)[nH]n2)cc1 | · | · | · | · | · | 2 | · | ·
CN[C@H]1C[C@H]2c3[nH]c4c(-c5cccc(C)c5)cccc4c3CCN2C[C@H]1[C@H](C)O | · | · | · | · | · | -6 | · | ·
C[C@@H]1CCN(C2CC2)S(=O)(=O)c2ccc(N3CC[C@@H](O)C3)cc2O1 | · | · | · | · | · | -2 | · | ·
O=C(NCc1ccccc1)[C@@H]1CCCN1C(=O)[C@H]1CCCN1C(=O)c1ccc(F)cc1F | · | · | · | · | · | 0 | · | ·
CCCOC(=O)c1ccc(Cl)c(NC(=O)c2ccc(-c3ccccc3)cc2)c1 | 66 | -66 | · | 104 | 1 | 0 | · | ·
Cc1ccc(C)c(CSC2=NN3CCCC(=O)N=C3S2)c1 | · | · | -1 | 114 | 16 | 8.5* | -1 | 0
Cc1cccc(Nc2nc(-c3ccccn3)cs2)n1 | -12 | 12 | -14 | 88 | 40 | 1 | · | ·
O=C(NC(=S)Nc1ccccn1)c1cccc([N+](=O)[O-])c1 | 5 | -5 | 0 | 84 | 11 | 8.8* | 5 | 7.5*
O=C(N[C@@H](Cc1cccnc1)C(=O)N1CCC[C@H]1C(=O)NC1CCCC1)c1cccs1 | · | · | · | · | · | -4 | · | ·
